In data set [1] the test system is male rats. The settings on record: cited from earlier work.
The subject of data set [2] is hamster oviduct (infundibulum) cilia. Nature of the data set: Ciliary beat frequency assay, hamster oviductal explants in vitro. It counts as cell-based, golden hamster (Mesocricetus auratus). The conditions noted are these: for Efficacy, Ciliary Beat Frequency: mean percentage of inhibition at the LOAEL.
Data set [3] deals with hamster oviduct infundibular smooth muscle. Nature of the data set: Infundibular smooth muscle contraction assay, hamster oviduct explants in vitro. The settings on record: for LOAEL, infundibular smooth muscle contraction: as stated in the abstract; for Efficacy, Contraction Rate: mean percentage of inhibition at the LOAEL; for LOAEL, Contraction Rate: lowest observable adverse effect level, hamster infundibulum in EBSS-H with 0.1% BSA, n = 4 infundibula. The class given is cell-based, golden hamster (Mesocricetus auratus).

For data set [4], the system named is hamster oviduct (infundibulum). The experiment in a line: Oocyte pickup rate assay, hamster oviduct explants in vitro. The class given is cell-based, golden hamster (Mesocricetus auratus). The settings on record: for Efficacy, Oocyte Pickup Rate: mean percentage of inhibition at the LOAEL. In short, it runs like this:
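Female golden hamsters were primed with 25 IU PMSG on estrous day 1 and 25 IU hCG on day 3, then killed with CO2 about 12 h later. On infundibulum explants, transit time of an oocyte-cumulus complex (OCC) along a fixed path was timed, 6–10 times each in EBSS-H/0.1% BSA control, one test dose (10-13–10-5 M screen; ANOVA), and recovery. The LOAEL was repeated to n = 4 infundibula, and efficacy was taken as mean % inhibition there.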

In data set [5] the test system is chick chorioallantoic membrane (CAM). The settings on record: due to inhibition of DNA synthesis; cited from earlier work.
The test system of data set [6] is female mice. The conditions noted are these: due to effects on adrenal function; cited from earlier work.
Data set [7] has as its system rats. The settings on record: dose-dependent; cited from earlier work.
The mark [8] stands for this setting: more inhibitory than pyridine, pyridine data ref 16.
The mark [9] stands for this setting: lowest observable adverse effect level, hamster infundibulum in EBSS-H with 0.1% BSA, n = 4 infundibula.

Where “and” joins values, the source holds several entries; their conditions need not be identical. Equal values may be shown once. Marks after values point to notes of the source that are not given here.

Take `Cc1cnc(C)c(S)n1` [3,6-dimethylpyrazine-2-thiol]: the “Effect on prostate and seminal vesicle weights” value in data set [1] was “caused a decrease in prostate and seminal vesicle weights”.
For `CCc1cnccn1` [2-ethylpyrazine], the “LOAEL, Ciliary Beat Frequency” value in data set [2] (as stated in the abstract) is recorded as 1 picomolar. In data set [2], the “Efficacy, Ciliary Beat Frequency” value is listed as 3** %. Further, in data set [3], the “LOAEL, infundibular smooth muscle contraction” value is reported as 1 picomolar; the “Efficacy, Contraction Rate” value worked out at 38%; the “Decrease of LOAEL in the smooth muscle contraction assay relative to pyrazine” value was determined as 1000 fold. In addition, the “LOAEL, oocyte pickup rate” value in data set [4] (as stated in the abstract) is recorded as 10 picomolar. In addition, the “Efficacy, Oocyte Pickup Rate” value in data set [4] is on record as 45* %.
Regarding `c1cnccn1` [pyrazine], in data set [2] (as stated in the abstract), the “LOAEL, Ciliary Beat Frequency” value amounted to 1 picomolar. Besides, in data set [2], the “Efficacy, Ciliary Beat Frequency” value came out at 25%. Also, in data set [2] (setting [8]), the “Inhibitory potency relative to pyridine, ciliary beat frequency” value is recorded as “at least 1 million”. In data set [3], the “LOAEL, infundibular smooth muscle contraction” value was determined as 1 nM; the “LOAEL, Contraction Rate” value is 10^-9 M; the “Efficacy, Contraction Rate” value came to 40%. In data set [3] (setting [8]), the “Inhibitory potency relative to pyridine, infundibular smooth muscle contraction” value is “at least 1 million”. Also, the “LOAEL dose, oocyte pickup rate assay” value in data set [4] (LOAEL expressed in ppb for comparison with food levels) is reported as 4 ppb. Also, the “LOAEL, oocyte pickup rate” value in data set [4] (as stated in the abstract) came to 10 picomolar. Besides, the “Efficacy, Oocyte Pickup Rate” value in data set [4] is listed as 29%. Also, in data set [4] (setting [8]), the “Inhibitory potency relative to pyridine, oocyte pickup rate” value is “at least 1 million”. Moreover, the “Effect on CAM and embryo growth” value in data set [5] was “inhibited both CAM and embryo growth at picomolar doses”.
Consider `COc1nccnc1C` [2-methoxy-3-methylpyrazine], for which, in data set [2] (setting [9]), the “LOAEL, Ciliary Beat Frequency” value is listed as 10^-9 M. Moreover, the “Efficacy, Ciliary Beat Frequency” value in data set [2] turned out to be 18%. Also, the “Efficacy, Contraction Rate” value in data set [3] is recorded as 17** %; in data set [3] (listed as 2-Methoxy-3-methylpyrazine), 17%. The “Efficacy, Oocyte Pickup Rate” value in data set [4] was determined as 13%.
On to `Cc1cnccn1` [2-methylpyrazine], for which the “LOAEL, Ciliary Beat Frequency” value in data set [2] (as stated in the abstract) is 1 picomolar. In addition, the “Efficacy, Ciliary Beat Frequency” value in data set [2] is reported as 11* %. For the same compound, in data set [3], the “LOAEL, infundibular smooth muscle contraction” value is listed as 10 picomolar; the “Efficacy, Contraction Rate” value is 61** %; the “Decrease of LOAEL in the smooth muscle contraction assay relative to pyrazine” value is reported as 100 fold. The “LOAEL, oocyte pickup rate” value in data set [4] (as stated in the abstract) is 10 picomolar. Also, the “Efficacy, Oocyte Pickup Rate” value in data set [4] is on record as 43* %.
`Cc1cncc(C)n1` [2,6-dimethylpyrazine]: the “LOAEL, Ciliary Beat Frequency” value in data set [2] (setting [9]) was 10^-6 M. Also, the “Efficacy, Ciliary Beat Frequency” value in data set [2] is 5** %. Also, in data set [3], the “LOAEL, Contraction Rate” value was 10^-7 M and the “Efficacy, Contraction Rate” value was 85*** %. Moreover, the “Efficacy, Contraction Rate” value in data set [3] (listed as 2,6-Dimethylpyrazine) is recorded as 85%. Moreover, the “LOAEL, oocyte pickup rate” value in data set [4] (setting [9]) is recorded as 10^-9 M. Also, the “Efficacy, Oocyte Pickup Rate” value in data set [4] was 3.5% and 3** %.
With `Cc1cnc(C)c(C)n1` [2,3,5-trimethylpyrazine], the “LOAEL, Ciliary Beat Frequency” value in data set [2] (setting [9]) is on record as 10^-9 M. Besides, the “Efficacy, Ciliary Beat Frequency” value in data set [2] came out at 18%. For the same compound, in data set [3], the “LOAEL, Contraction Rate” value is 10^-9 M and the “Efficacy, Contraction Rate” value was determined as 58%. Further, in data set [4], the “Efficacy, Oocyte Pickup Rate” value came out at 10%.
On to `Cc1cnc(C)cn1` [2,5-dimethylpyrazine], for which the “LOAEL, Ciliary Beat Frequency” value in data set [2] (setting [9]) is listed as 10^-8 M. For the same compound, the “Efficacy, Ciliary Beat Frequency” value in data set [2] is 34%. Further, the “Effect on onset of puberty” value in data set [6] is reported as “delayed the onset of puberty”. For the same compound, the “Effect on uterine weight” value in data set [7] was “caused a decrease in uterine weight”. Besides, in data set [3], the “LOAEL, Contraction Rate” value is 10^-9 M. In data set [3], the “Efficacy, Contraction Rate” value is 40%. In addition, the “Efficacy, Oocyte Pickup Rate” value was 10* % in data set [4] and 9.9% in data set [4] (listed as 2,5-Dimethylpyrazine).

(Values after publication PMC428586 (Reproductive biology and endocrinology : RB&E, 2004).)
